Values after ≈ are worked out from the molar mass of the structure shown.
What was measured:
Type in all cases: functional
Pseudomonas aeruginosa = experiment: Antimicrobial activity against Pseudomonas aeruginosa clinical isolate after 18 to 22 hrs by broth microdilution method in presence of beta-lactamase inhibitor Tazobactam
Summary of the method: (§1)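 Piperacillin-tazobactam was tested by CLSI broth microdilution in Mueller-Hinton II broth against clinical isolates. Inoculum was 10^5 CFU/ml, with 18 to 22 h incubation at 35°C in ambient air. MIC was read as the lowest concentration completely inhibiting visible growth.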

Enterococcus faecium = experiment: Antimicrobial activity against Enterococcus faecium clinical isolate after 18 to 22 hrs by broth microdilution method in presence of beta-lactamase inhibitor Tazobactam; summary of the method: as §1
Enterococcus faecalis = experiment: Antimicrobial activity against vancomycin-resistant Enterococcus faecalis clinical isolate after 18 to 22 hrs by broth microdilution method in presence of beta-lactamase inhibitor Tazobactam
Summary of the method: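 CLSI broth microdilution in Mueller-Hinton II broth. Antibiotic in serial dilution with the β-lactamase inhibitor held at a constant 4 μg/ml. Inoculum 10^5 CFU/ml. Incubated 18 to 22 h at 35°C in ambient air.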

Streptococcus pneumoniae [1] = experiment: Antimicrobial activity against penicillin-intermediate Streptococcus pneumoniae clinical isolate after 18 to 22 hrs by broth microdilution method in presence of beta-lactamase inhibitor Tazobactam
Summary of the method: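 Broth microdilution per CLSI in Mueller-Hinton II broth supplemented with 5% lysed horse blood, using serial dilutions of piperacillin-tazobactam. Inoculum was 10^5 CFU/ml. Incubation was 18 to 22 h at 35°C in ambient air. MIC was the lowest concentration with no growth visible to the unaided eye.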

Streptococcus pneumoniae [2] = experiment: Antimicrobial activity against penicillin-intermediate Streptococcus pneumoniae clinical isolate after 18 to 22 hrs by broth microdilution method in presence of beta-lactamase inhibitor BLI-489
Summary of the method: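 Streptococci were tested by CLSI broth microdilution in Mueller-Hinton II broth plus 5% lysed horse blood. Piperacillin was serially diluted with BLI-489 fixed at a constant 4 μg/ml. Inoculum was 10^5 CFU/ml, with 18 to 22 h at 35°C in ambient air. MIC was the lowest concentration completely inhibiting growth by eye.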

Streptococcus pneumoniae [3] = experiment: Antimicrobial activity against penicillin-resistant Streptococcus pneumoniae clinical isolate after 18 to 22 hrs by broth microdilution method in presence of beta-lactamase inhibitor BLI-489
Summary of the method: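 CLSI broth microdilution in Mueller-Hinton II broth with 5% lysed horse blood. Antibiotic in serial dilution with the β-lactamase inhibitor held at a constant 4 μg/ml. Inoculum 10^5 CFU/ml. Incubated 18 to 22 h at 35°C in ambient air. MIC is the lowest concentration with no growth visible to the eye.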

Bacteroides fragilis = experiment: Antimicrobial activity against Bacteroides fragilis clinical isolate after 18 to 22 hrs by broth microdilution method
Bacteroides uniformis [4] = experiment: Antimicrobial activity against Bacteroides uniformis clinical isolate after 18 to 22 hrs by broth microdilution method
Bacteroides uniformis [5] = experiment: Antimicrobial activity against Bacteroides uniformis clinical isolate after 18 to 22 hrs by broth microdilution method in presence of beta-lactamase inhibitor Tazobactam
Clostridium perfringens = experiment: Antimicrobial activity against Clostridium perfringens clinical isolate after 18 to 22 hrs by broth microdilution method in presence of beta-lactamase inhibitor Tazobactam
[6] = tested on: Peptostreptococcus anaerobius; experiment: Antimicrobial activity against Peptostreptococcus anaerobius clinical isolate after 18 to 22 hrs by broth microdilution method in presence of beta-lactamase inhibitor BLI-489
Parvimonas micra = experiment: Antimicrobial activity against Peptostreptococcus micros clinical isolate after 18 to 22 hrs by broth microdilution method in presence of beta-lactamase inhibitor BLI-489
Enterococcus durans = experiment: Antimicrobial activity against Enterococcus durans clinical isolate after 18 to 22 hrs by broth microdilution method in presence of beta-lactamase inhibitor BLI-489
Summary of the method: (§2)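 CLSI broth microdilution in Mueller-Hinton II broth. Piperacillin serial dilutions were combined with BLI-489 held constant at 4 μg/ml. Inoculum was 10^5 CFU/ml. Plates were incubated 18 to 22 h at 35°C in ambient air. MIC was the lowest concentration completely inhibiting growth seen by the unaided eye. Piperacillin-tazobactam interpretive criteria were applied.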

Enterococcus hirae = experiment: Antimicrobial activity against Enterococcus hirae clinical isolate after 18 to 22 hrs by broth microdilution method in presence of beta-lactamase inhibitor Tazobactam; summary of the method: as §1
Escherichia coli = experiment: Antimicrobial activity against class A extended spectrum beta-lactamase- and class D OXA- producing Escherichia coli clinical isolate after 18 to 22 hrs by broth microdilution method in presence of beta-lactamase inhibitor BLI-489
Summary of the method: (§3)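 CLSI broth microdilution in Mueller-Hinton II broth. Serial dilutions of piperacillin were tested with BLI-489 held at a constant 4 μg/ml. Inoculum was 10^5 CFU/ml. Plates were incubated 18 to 22 h at 35°C in ambient air. MIC was the lowest concentration giving complete growth inhibition by unaided eye.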

Klebsiella aerogenes [7] = experiment: Antimicrobial activity against AmpC beta-lactamase-producing Enterobacter aerogenes clinical isolate after 18 to 22 hrs by broth microdilution method in presence of beta-lactamase inhibitor Tazobactam
Summary of the method: (§4)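 Piperacillin-tazobactam was tested on recent clinical isolates by CLSI broth microdilution in Mueller-Hinton II broth, with tazobactam at constant 4 μg/ml. Wells held 10^5 CFU/ml and were incubated 18 to 22 h at 35°C in ambient air. MIC was the lowest concentration with no growth visible to the unaided eye.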

Citrobacter freundii = experiment: Antimicrobial activity against AmpC beta-lactamase-producing Citrobacter freundii clinical isolate after 18 to 22 hrs by broth microdilution method in presence of beta-lactamase inhibitor BLI-489; summary of the method: as §2
Klebsiella aerogenes [8] = experiment: Antimicrobial activity against Enterobacter aerogenes clinical isolate after 18 to 22 hrs by broth microdilution method in presence of beta-lactamase inhibitor BLI-489; summary of the method: as §2
Morganella morganii = experiment: Antimicrobial activity against Morganella morganii clinical isolate after 18 to 22 hrs by broth microdilution method in presence of beta-lactamase inhibitor Tazobactam; summary of the method: as §1
Proteus vulgaris = experiment: Antimicrobial activity against Proteus vulgaris clinical isolate after 18 to 22 hrs by broth microdilution method in presence of beta-lactamase inhibitor BLI-489; summary of the method: as §3
[9] = tested on: Acinetobacter haemolyticus; experiment: Antimicrobial activity against Acinetobacter haemolyticus clinical isolate after 18 to 22 hrs by broth microdilution method in presence of beta-lactamase inhibitor Tazobactam; summary of the method: as §4

SMILES: CCN1CCN(C(=O)N[C@@H](C(=O)N[C@@H]2C(=O)N3[C@@H]2SC(C)(C)[C@@H]3C(=O)O)c2ccccc2)C(=O)C1=O [PIPERACILLIN]
- MIC50 (Pseudomonas aeruginosa): 16 µg/mL
- MIC90 (Pseudomonas aeruginosa): > 128 µg/mL
- MIC50 (Enterococcus faecium): 32 µg/mL
- MIC90 (Enterococcus faecium): > 128 µg/mL
- MIC50 (Enterococcus faecalis): 2 µg/mL
- MIC90 (Enterococcus faecalis): > 128 µg/mL
- MIC50 (Streptococcus pneumoniae [1]): 0.5 µg/mL
- MIC90 (Streptococcus pneumoniae [1]): 1 µg/mL
- MIC50 (Streptococcus pneumoniae [2]): 0.25 µg/mL
- MIC90 (Streptococcus pneumoniae [2]): 1 µg/mL
- MIC50 (Streptococcus pneumoniae [3]): 2 µg/mL
- MIC90 (Streptococcus pneumoniae [3]): 4 µg/mL
- MIC50 (Bacteroides fragilis): 8 µg/mL (≈ 15.5 µM)
- MIC90 (Bacteroides fragilis): > 128 µg/mL
- MIC50 (Bacteroides uniformis [4]): 16 µg/mL (≈ 30.9 µM)
- MIC90 (Bacteroides uniformis [4]): 32 µg/mL (≈ 61.8 µM)
- MIC50 (Bacteroides uniformis [5]): 0.5 µg/mL
- MIC90 (Bacteroides uniformis [5]): 4 µg/mL
- MIC (Clostridium perfringens): ≤ 0.015 µg/mL
- MIC50 (Clostridium perfringens): ≤ 0.015 µg/mL
- MIC90 (Clostridium perfringens): 0.03 µg/mL
- MIC [6]: ≤ 0.015 µg/mL
- MIC50 [6]: ≤ 0.015 µg/mL
- MIC90 [6]: ≤ 0.015 µg/mL
- MIC (Parvimonas micra): ≤ 0.015 µg/mL
- MIC50 (Parvimonas micra): ≤ 0.015 µg/mL
- MIC90 (Parvimonas micra): ≤ 0.015 µg/mL
- MIC50 (Enterococcus durans): 2 µg/mL
- MIC90 (Enterococcus durans): 8 µg/mL
- MIC50 (Enterococcus hirae): 4 µg/mL
- MIC90 (Enterococcus hirae): 16 µg/mL
- MIC (Escherichia coli): 2 µg/mL
- MIC50 (Escherichia coli): 2 µg/mL
- MIC90 (Escherichia coli): 16 µg/mL
- MIC (Klebsiella aerogenes [7]): > 8 µg/mL
- MIC50 (Klebsiella aerogenes [7]): 4 µg/mL
- MIC90 (Klebsiella aerogenes [7]): 16 µg/mL
- MIC50 (Citrobacter freundii): 4 µg/mL
- MIC90 (Citrobacter freundii): 64 µg/mL
- MIC50 (Klebsiella aerogenes [8]): 2 µg/mL
- MIC90 (Klebsiella aerogenes [8]): 64 µg/mL
- MIC50 (Morganella morganii): 0.5 µg/mL
- MIC90 (Morganella morganii): 1 µg/mL
- MIC50 (Proteus vulgaris): 0.5 µg/mL
- MIC90 (Proteus vulgaris): 1 µg/mL
- MIC50 [9]: ≤ 0.12 µg/mL
- MIC90 [9]: 32 µg/mL

From ChEMBL document CHEMBL1629583, “Establishment of in vitro susceptibility testing methodologies and comparative activities of piperacillin in combination with the penem {beta}-lactamase inhibitor BLI-489” (2009)
